Source: ChEMBL document CHEMBL5649168, “Discovery of a selective catalytic p300/CBP inhibitor that targets lineage-specific tumours” (Nature, 2017)
Active and inactive are the calls of the source. No cut-off for these calls is given here.

How the values were obtained:
[1] = target: Serine/threonine-protein kinase D3 (Homo sapiens, UniProt O94806); assay: Inhibition of PRKCN (unknown origin)
[2] = tested on: NCI-H838; assay: Antiproliferative activity against human NCI-H838 cells assessed as inhibition of cell viability incubated for 3 to 5 days by Celltiter-Glo luminescent assay; type: functional, cell-based
[3] = tested on: L-363; assay: Antiproliferative activity against human L-363 cells assessed as inhibition of cell viability incubated for 3 to 5 days by Celltiter-Glo luminescent assay; type: functional, cell-based
[4] = tested on: HCC4006; assay: Antiproliferative activity against human HCC4006 cells assessed as inhibition of cell viability incubated for 3 to 5 days by Celltiter-Glo luminescent assay; type: functional, cell-based
[5] = tested on: CAL-120; assay: Antiproliferative activity against human CAL-120 cells assessed as inhibition of cell viability incubated for 3 to 5 days by Celltiter-Glo luminescent assay; type: functional, cell-based
[6] = tested on: MDA-MB-157; assay: Antiproliferative activity against human MDA-MB-157 cells assessed as inhibition of cell viability incubated for 3 to 5 days by Celltiter-Glo luminescent assay; type: functional, cell-based
[7] = target: Serine/threonine-protein kinase B-raf (Homo sapiens, UniProt P15056); assay: Inhibition of B-Raf (unknown origin)
[8] = target: Bromodomain testis-specific protein (Homo sapiens, UniProt Q58F21); assay: Inhibition of BRDT (unknown origin)
[9] = tested on: NCI-H727; assay: Antiproliferative activity against human NCI-H727 cells assessed as inhibition of cell viability incubated for 3 to 5 days by Celltiter-Glo luminescent assay; type: functional, cell-based
[10] = tested on: HCC1937; assay: Antiproliferative activity against human HCC1937 cells assessed as inhibition of cell viability incubated for 3 to 5 days by Celltiter-Glo luminescent assay; type: functional, cell-based
[11] = tested on: LuCaP-77 CR cell; settings: Homo sapiens, dose 100.0 mg/kg, time 7.0 day
[12] = tested on: LuCaP-77 CR cell; settings: Homo sapiens, dose 100.0 mg/kg, time 7.0 day; remark: listed apart in the source
[13] = target: Glycogen synthase kinase-3 alpha (Homo sapiens, UniProt P49840); assay: Inhibition of Gsk3alpha (unknown origin)
[14] = target: Dual specificity tyrosine-phosphorylation-regulated kinase 1A (Homo sapiens, UniProt Q13627); assay: Inhibition of Dyrk1A (unknown origin)
[15] = tested on: HCC70; assay: Antiproliferative activity against human HCC70 cells assessed as inhibition of cell viability incubated for 3 to 5 days by Celltiter-Glo luminescent assay; type: functional, cell-based
[16] = target: Serine/threonine-protein kinase 16 (Homo sapiens, UniProt O75716); assay: Inhibition of STK16 (unknown origin)
[17] = tested on: U-2973; assay: Antiproliferative activity against human U-2973 cells assessed as inhibition of cell viability incubated for 3 to 5 days by Celltiter-Glo luminescent assay; type: functional, cell-based
[18] = Inhibition of CDK8/Cyclin C (unknown origin); design: species or system Homo sapiens
[19] = tested on: MOLT-4; assay: Antiproliferative activity against human MOLT-4 cells assessed as inhibition of cell viability incubated for 3 to 5 days by Celltiter-Glo luminescent assay; type: functional, cell-based
[20] = Cmax in CB17 SCID mouse xenografted with LuCaP-77 CR cell at 50 mg/kg, ip administered for 7 days; type: ADME, organism-based; settings: in vivo, time 7 day
[21] = tested on: Karpas-1106P; assay: Antiproliferative activity against human KARPAS-1106P cells assessed as inhibition of cell viability incubated for 3 to 5 days by Celltiter-Glo luminescent assay; type: functional, cell-based
[22] = tested on: OCI-Ly18; assay: Antiproliferative activity against human OCI-Ly18 cells assessed as inhibition of cell viability incubated for 3 to 5 days by Celltiter-Glo luminescent assay; type: functional, cell-based
[23] = Half life in CB17 SCID mouse xenografted with LuCaP-77 CR cell at 200 mg/kg, ip administered for 7 days; type: ADME, organism-based; settings: in vivo, time 7 day
[24] = tested on: Daudi; assay: Antiproliferative activity against human Daudi cells assessed as inhibition of cell viability incubated for 3 to 5 days by Celltiter-Glo luminescent assay; type: functional, cell-based
[25] = tested on: MDA-MB-453; assay: Antiproliferative activity against human MDA-MB-453 cells assessed as inhibition of cell viability incubated for 3 to 5 days by Celltiter-Glo luminescent assay; type: functional, cell-based
[26] = target: CREB-binding protein/Histone acetyltransferase p300 (Homo sapiens, UniProt Q09472+Q92793); assay: Inhibition of p300/CBP in human 22Rv1 cells assessed as reduction in H3K9Ac level incubated for 3 hrs by Hoechst 33342 staining based high content microscopy analysis; type: cell-based
How it was run: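 Cells received an 8-point half-log dilution series from 10 µM. They were then fixed in 10% formaldehyde (10 min, RT), permeabilised with 0.1% Triton X-100 and blocked with 1% BSA for 1 h. Primary antibodies were applied overnight at 4 °C, followed by Alexa488 anti-rabbit, Alexa555 anti-mouse and Hoechst 33342 for 1 h. Fifteen fields per well were imaged and average mean intensity taken. EC50 came from a sigmoidal fit.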

[27] = tested on: LNCaP-Clone-FGC; assay: Antiproliferative activity against human LNCaP-Clone-FGC cells assessed as inhibition of cell viability incubated for 3 to 5 days by Celltiter-Glo luminescent assay; type: functional, cell-based
[28] = tested on: Kasumi 1; assay: cells; settings: Homo sapiens
[29] = tested on: NCI-H929; assay: Antiproliferative activity against human NCI-H929 cells assessed as inhibition of cell viability incubated for 3 to 5 days by Celltiter-Glo luminescent assay; type: functional, cell-based
[30] = cells; settings: Homo sapiens, SC-1
[31] = tested on: HCC1143; assay: Antiproliferative activity against human HCC1143 cells assessed as inhibition of cell viability incubated for 3 to 5 days by Celltiter-Glo luminescent assay; type: functional, cell-based
[32] = tested on: U-2940; assay: Antiproliferative activity against human U-2940 cells assessed as inhibition of cell viability incubated for 3 to 5 days by Celltiter-Glo luminescent assay; type: functional, cell-based
[33] = target: Ribosomal protein S6 kinase alpha-3 (Homo sapiens, UniProt P51812); assay: Inhibition of Rsk2 (unknown origin)
[34] = target: Activated CDC42 kinase 1 (Homo sapiens, UniProt Q07912); assay: Inhibition of TNK2 (unknown origin)
[35] = target: Proto-oncogene tyrosine-protein kinase Src (Homo sapiens, UniProt P12931); assay: Inhibition of Src (unknown origin)
[36] = tested on: KARPAS-422; assay: Antiproliferative activity against human KARPAS-422 cells assessed as inhibition of cell viability incubated for 3 to 5 days by Celltiter-Glo luminescent assay; type: functional, cell-based
[37] = tested on: SU-DHL-2; assay: Antiproliferative activity against human SUDHL2 cells assessed as inhibition of cell viability incubated for 3 to 5 days by Celltiter-Glo luminescent assay; type: functional, cell-based
[38] = tested on: NCI-H146; assay: Antiproliferative activity against human NCI-H146 cells assessed as inhibition of cell viability incubated for 3 to 5 days by Celltiter-Glo luminescent assay; type: functional, cell-based
[39] = tested on: Pfeiffer; assay: Antiproliferative activity against human Pfeiffer cells assessed as inhibition of cell viability incubated for 3 to 5 days by Celltiter-Glo luminescent assay; type: functional, cell-based
[40] = tested on: A-375; assay: Antiproliferative activity against human A-375 cells assessed as inhibition of cell viability incubated for 3 to 5 days by Celltiter-Glo luminescent assay; type: functional, cell-based
[41] = target: Bromodomain-containing protein 4 (Homo sapiens, UniProt O60885); assay: Inhibition of BRD4 (unknown origin)

Sequence of CREB-binding protein/Histone acetyltransferase p300 (Q09472 whole entry, looked up): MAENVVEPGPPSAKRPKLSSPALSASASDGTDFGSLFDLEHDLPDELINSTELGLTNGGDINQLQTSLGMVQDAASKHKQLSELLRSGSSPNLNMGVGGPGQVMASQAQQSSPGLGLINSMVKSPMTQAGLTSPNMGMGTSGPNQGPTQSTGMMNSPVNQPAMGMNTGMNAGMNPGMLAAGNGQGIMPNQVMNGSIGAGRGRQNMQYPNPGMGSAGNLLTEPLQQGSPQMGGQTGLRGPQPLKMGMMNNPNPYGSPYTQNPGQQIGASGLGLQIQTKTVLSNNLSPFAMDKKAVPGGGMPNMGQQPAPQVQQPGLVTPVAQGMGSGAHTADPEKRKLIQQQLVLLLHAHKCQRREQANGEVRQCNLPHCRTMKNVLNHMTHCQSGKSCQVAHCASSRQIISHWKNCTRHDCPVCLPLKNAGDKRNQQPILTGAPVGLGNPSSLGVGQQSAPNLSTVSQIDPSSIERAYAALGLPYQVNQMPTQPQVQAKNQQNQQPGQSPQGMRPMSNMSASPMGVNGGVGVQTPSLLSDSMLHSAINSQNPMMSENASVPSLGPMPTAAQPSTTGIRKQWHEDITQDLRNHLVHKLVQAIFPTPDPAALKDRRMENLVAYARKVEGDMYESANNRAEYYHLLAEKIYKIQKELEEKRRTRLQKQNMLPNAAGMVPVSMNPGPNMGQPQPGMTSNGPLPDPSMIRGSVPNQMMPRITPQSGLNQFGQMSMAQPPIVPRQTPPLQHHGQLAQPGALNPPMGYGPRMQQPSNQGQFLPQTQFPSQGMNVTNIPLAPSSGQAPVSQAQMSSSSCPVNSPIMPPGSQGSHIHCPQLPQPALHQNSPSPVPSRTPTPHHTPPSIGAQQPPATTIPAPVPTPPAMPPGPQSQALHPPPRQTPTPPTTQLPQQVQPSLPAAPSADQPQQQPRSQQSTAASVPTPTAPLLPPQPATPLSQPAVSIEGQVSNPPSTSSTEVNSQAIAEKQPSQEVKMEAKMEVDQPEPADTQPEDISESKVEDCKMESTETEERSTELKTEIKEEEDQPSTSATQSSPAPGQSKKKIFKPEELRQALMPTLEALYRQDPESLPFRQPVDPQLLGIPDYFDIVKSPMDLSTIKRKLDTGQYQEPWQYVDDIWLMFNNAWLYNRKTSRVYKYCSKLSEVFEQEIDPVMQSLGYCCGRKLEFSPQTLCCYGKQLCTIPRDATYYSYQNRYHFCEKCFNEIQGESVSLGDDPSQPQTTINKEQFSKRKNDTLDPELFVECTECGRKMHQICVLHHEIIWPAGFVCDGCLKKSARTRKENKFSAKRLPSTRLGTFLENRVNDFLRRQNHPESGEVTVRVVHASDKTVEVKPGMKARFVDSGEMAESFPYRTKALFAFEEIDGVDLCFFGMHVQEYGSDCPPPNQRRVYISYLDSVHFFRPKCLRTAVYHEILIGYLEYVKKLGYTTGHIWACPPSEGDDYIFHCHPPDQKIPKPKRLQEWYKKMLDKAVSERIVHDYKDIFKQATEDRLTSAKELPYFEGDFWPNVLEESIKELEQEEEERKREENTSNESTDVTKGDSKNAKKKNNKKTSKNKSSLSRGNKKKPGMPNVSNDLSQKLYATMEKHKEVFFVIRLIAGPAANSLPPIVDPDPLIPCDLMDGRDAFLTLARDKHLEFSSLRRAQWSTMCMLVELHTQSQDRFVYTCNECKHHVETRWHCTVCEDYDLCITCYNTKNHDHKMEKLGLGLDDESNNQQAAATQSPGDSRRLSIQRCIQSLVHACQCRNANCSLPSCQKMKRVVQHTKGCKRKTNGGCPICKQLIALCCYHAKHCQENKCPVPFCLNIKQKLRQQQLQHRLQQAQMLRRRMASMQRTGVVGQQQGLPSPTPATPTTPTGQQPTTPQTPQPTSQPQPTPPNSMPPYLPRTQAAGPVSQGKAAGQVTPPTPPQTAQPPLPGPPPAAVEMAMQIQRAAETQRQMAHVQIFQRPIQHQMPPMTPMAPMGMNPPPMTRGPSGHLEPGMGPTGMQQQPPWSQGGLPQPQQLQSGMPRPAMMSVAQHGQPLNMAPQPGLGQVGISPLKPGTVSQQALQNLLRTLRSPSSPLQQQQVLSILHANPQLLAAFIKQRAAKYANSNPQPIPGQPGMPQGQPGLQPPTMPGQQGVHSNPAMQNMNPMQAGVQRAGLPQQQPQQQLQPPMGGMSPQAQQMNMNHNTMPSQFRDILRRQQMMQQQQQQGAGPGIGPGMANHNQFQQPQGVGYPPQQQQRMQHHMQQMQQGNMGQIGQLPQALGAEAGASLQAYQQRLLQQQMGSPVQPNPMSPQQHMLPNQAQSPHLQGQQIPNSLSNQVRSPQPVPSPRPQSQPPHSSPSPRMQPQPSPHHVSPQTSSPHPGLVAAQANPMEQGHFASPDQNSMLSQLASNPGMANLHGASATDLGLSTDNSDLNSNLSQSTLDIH
Sequence of CREB-binding protein/Histone acetyltransferase p300 (Q92793 whole entry, looked up): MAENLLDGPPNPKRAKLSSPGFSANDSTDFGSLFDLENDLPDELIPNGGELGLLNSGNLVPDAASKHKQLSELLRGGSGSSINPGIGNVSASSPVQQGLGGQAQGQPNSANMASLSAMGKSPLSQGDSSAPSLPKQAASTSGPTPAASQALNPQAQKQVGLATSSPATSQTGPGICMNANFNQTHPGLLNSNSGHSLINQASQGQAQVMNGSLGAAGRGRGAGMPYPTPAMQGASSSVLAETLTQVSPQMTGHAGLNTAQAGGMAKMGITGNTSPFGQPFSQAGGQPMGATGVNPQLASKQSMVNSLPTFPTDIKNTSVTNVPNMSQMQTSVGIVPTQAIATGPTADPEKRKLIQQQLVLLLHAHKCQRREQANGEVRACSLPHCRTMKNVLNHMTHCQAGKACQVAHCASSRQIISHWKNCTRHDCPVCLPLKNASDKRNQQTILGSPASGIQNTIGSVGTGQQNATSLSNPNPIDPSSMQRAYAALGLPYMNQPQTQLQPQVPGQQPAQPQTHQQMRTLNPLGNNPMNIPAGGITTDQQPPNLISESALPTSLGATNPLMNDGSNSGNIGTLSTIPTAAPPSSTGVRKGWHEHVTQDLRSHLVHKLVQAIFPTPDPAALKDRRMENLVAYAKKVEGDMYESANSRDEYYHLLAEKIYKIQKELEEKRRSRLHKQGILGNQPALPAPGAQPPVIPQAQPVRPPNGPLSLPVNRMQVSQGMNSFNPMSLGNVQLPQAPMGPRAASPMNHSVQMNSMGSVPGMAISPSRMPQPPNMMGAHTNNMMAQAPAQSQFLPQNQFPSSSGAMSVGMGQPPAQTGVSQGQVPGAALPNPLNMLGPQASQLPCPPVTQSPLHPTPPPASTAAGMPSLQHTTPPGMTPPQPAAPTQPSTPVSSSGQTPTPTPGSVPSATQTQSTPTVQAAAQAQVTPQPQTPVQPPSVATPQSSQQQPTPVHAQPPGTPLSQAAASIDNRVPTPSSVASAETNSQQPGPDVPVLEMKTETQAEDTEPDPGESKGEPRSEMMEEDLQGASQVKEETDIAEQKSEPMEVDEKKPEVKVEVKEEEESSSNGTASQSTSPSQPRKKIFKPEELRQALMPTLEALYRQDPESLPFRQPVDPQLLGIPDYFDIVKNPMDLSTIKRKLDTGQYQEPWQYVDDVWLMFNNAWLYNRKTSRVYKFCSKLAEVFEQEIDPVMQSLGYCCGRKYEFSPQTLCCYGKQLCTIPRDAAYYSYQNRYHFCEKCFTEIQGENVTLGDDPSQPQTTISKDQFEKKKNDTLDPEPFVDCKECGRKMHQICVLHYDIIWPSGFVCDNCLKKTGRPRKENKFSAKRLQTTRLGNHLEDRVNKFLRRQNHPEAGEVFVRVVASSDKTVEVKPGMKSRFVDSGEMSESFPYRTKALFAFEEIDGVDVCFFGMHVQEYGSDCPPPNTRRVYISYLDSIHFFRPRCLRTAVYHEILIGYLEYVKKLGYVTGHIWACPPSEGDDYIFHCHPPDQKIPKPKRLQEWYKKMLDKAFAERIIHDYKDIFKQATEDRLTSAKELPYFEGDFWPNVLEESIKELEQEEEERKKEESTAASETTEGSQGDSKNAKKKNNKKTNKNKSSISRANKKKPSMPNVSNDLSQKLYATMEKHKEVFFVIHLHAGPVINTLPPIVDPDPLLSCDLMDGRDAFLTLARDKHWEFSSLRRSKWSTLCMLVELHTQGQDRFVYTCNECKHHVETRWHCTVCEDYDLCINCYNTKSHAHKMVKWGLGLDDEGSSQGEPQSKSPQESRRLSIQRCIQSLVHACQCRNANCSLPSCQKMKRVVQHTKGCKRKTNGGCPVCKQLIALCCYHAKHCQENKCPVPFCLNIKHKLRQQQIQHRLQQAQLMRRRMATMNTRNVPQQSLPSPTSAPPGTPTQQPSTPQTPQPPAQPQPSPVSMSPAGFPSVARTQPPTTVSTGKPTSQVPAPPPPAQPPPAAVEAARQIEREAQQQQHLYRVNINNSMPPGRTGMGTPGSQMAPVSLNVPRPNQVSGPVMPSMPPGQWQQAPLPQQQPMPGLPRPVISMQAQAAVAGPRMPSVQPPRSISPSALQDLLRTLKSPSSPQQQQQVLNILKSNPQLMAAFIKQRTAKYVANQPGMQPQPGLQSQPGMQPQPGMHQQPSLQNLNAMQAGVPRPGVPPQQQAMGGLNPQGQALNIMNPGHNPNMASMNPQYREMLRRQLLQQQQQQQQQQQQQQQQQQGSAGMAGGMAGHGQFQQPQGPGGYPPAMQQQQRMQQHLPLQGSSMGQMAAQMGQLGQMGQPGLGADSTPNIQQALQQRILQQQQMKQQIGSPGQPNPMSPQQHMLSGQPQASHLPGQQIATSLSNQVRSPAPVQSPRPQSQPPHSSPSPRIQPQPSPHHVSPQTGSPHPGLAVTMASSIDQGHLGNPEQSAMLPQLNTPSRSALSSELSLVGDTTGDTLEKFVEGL
Sequence of Serine/threonine-protein kinase 16 (O75716 whole entry): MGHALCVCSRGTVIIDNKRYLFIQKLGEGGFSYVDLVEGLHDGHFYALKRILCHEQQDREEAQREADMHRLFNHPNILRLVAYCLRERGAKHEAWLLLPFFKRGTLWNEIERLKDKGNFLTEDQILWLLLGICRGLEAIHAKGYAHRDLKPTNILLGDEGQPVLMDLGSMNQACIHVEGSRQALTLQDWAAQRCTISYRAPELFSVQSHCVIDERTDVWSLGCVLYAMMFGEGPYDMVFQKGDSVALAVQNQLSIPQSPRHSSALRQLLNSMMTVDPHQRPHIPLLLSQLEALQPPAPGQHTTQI

For `CNC(=O)Nc1ccc2c(c1)CC[C@@]21OC(=O)N(CC(=O)N(Cc2ccc(F)cc2)[C@@H](C)C(F)(F)F)C1=O` [A-485], the IC50 [1] was greater than 10 µM, the EC50 [2] was 6.99 µM and the EC50 [3] was 0.51 µM. The EC50 [4] was 4.64 µM, the EC50 [5] was greater than 10 µM and the EC50 [6] was 4.59 µM. The IC50 [7] was greater than 10 µM, the IC50 [8] was greater than 10 µM and the EC50 [9] was 6.63 µM. The EC50 [10] was greater than 10 µM, the inhibition [11] was “inactive” and the inhibition [12] was “Active”. The IC50 [13] was greater than 10 µM, the IC50 [14] was greater than 10 µM and the EC50 [15] was greater than 10 µM. For the same compound, the IC50 [16] was greater than 10 µM, the EC50 [17] was 0.66 µM and the IC50 [18] was greater than 10 µM. It also gave an EC50 [19] greater than 10 µM, a Cmax [20] of 14700 ng/mL and an EC50 [21] of 0.41 µM. For the same compound, the EC50 [22] was 0.32 µM, the half-life [23] was 3 h and the EC50 [24] was 0.43 µM. The EC50 [25] was 1.87 µM, the INH [26] was greater than 10 µM and the EC50 [27] was 0.26 µM. It also gave an EC50 [28] of 0.29 µM, an EC50 [29] of 0.33 µM and an EC50 [30] of 1.69 µM. It also gave an EC50 [31] greater than 10 µM, an EC50 [32] of 1.33 µM and an IC50 [33] greater than 10 µM. For the same compound, the IC50 [34] was greater than 10 µM, the IC50 [35] was greater than 10 µM and the EC50 [36] was 0.25 µM. It also gave an EC50 [37] of 0.95 µM, an EC50 [38] of 0.4 µM and an EC50 [39] of 0.86 µM. It also gave an EC50 [40] greater than 10 µM and an IC50 [41] greater than 10 µM.
